Assay results published in ChEMBL document CHEMBL3046036, “Bioactivity of the fungal metabolite (8R,16R)-(-)-pyrenophorin on graminaceous plants” (J Agric Food Chem, 2005).
Calls of active or inactive are those of the source. No cut-off for these calls is given here.

What was measured:
Avena sterilis [1] = assay: Inhibition of Avena sterilis seed germination at 20 degC at 90 uM (reference value: 0%); assay type: functional
Avena sativa [2] = assay: Inhibition of Avena sativa seed germination at 20 degC at 640 uM (reference value: 0%); assay type: functional
Triticum aestivum [3] = assay: Inhibition of Triticum aestivum (wheat) seed germination at 20 degC at 90 uM (reference value: 0%); assay type: functional
Avena fatua [4] = assay: Inhibition of Avena fatua seed germination at 20 degC at 80 uM (reference value: 0%); assay type: functional
Triticum aestivum [5] = assay: Inhibition of Triticum aestivum (wheat) seed germination at 20 degC at 60 uM (reference value: 0%); assay type: functional
Avena fatua [6] = assay: Inhibition of Avena fatua seed germination at 20 degC at 10 to 50 uM (reference value: 0%); assay type: functional
Avena sterilis [7] = assay: Effect on chlorophyll content in Avena sterilis assessed as chlorophyll dissipation rate at 20 degC and […] at 320 uM relative to control; assay type: ADME, organism-based; settings: in vivo
Outline: (§1)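 Leaf sections were treated with 320 µM metabolite and incubated in the dark at 20 °C, with 16 tubes per treatment. Every 12 h, segments from one tube were split into four tubes and extracted in DMSO at 65 °C for 30 min. Extracts were read at A665, tissue was dried at 105 °C and weighed, and chlorophyll was expressed as A665 per g dry weight.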

Avena fatua [8] = assay: Inhibition of Avena fatua seed germination at 20 degC at 200 uM (reference value: 0%); assay type: functional
Avena sativa [9] = assay: Inhibition of Avena sativa root growth at 20 degC and 12 hr photoperiod at > 51 uM; assay type: functional, organism-based
Outline: (§2)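 Pregerminated seeds were exposed in tubes to aqueous metabolite and kept in a growth chamber at 20 °C with a 12-h photoperiod. Main root length was measured after 120 h.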

Avena sterilis [10] = assay: Inhibition of Avena sterilis seed germination at 20 degC at 100 uM (reference value: 0%); assay type: functional
Avena sativa [11] = assay: Effect on chlorophyll content in Avena sativa assessed as chlorophyll dissipation rate at 20 degC and 12 hr photoperiod at 320 uM relative to control; assay type: ADME, organism-based; settings: in vivo; outline: as §1
Avena fatua [12] = assay: Inhibition of Avena fatua seed germination at 20 degC at 320 uM (reference value: 0%); assay type: functional
Avena sterilis [13] = assay: Inhibition of Avena sterilis seed germination at 20 degC at 10 to 50 uM (reference value: 0%); assay type: functional
Avena fatua [14] = assay: Inhibition of Avena fatua root growth at 20 degC and 12 hr photoperiod at > 51 uM; assay type: functional, organism-based; outline: as §2
Avena fatua [15] = assay: Enhancement of Avena fatua root growth at 20 degC and 12 hr photoperiod at 10 to 30 uM; assay type: functional, organism-based; outline: as §2
Triticum aestivum [16] = assay: Inhibition of Triticum aestivum (wheat) root growth at 20 degC and 12 hr photoperiod at > 51 uM; assay type: functional, organism-based
Avena sativa [17] = assay: Inhibition of Avena sativa seed germination at 20 degC at 100 uM (reference value: 0%); assay type: functional
Hordeum vulgare [18] = assay: Inhibition of Hordeum vulgare (barley) seed germination at 20 degC at 320 uM (reference value: 0%); assay type: functional
Avena fatua [19] = assay: Phytotoxicity against Avena fatua root growth at 20 degC and 12 hr photoperiod at 1000 uM; assay type: organism-based; settings: in vivo
Triticum aestivum [20] = assay: Inhibition of Triticum aestivum (wheat) seed germination at 20 degC at 100 uM (reference value: 0%); assay type: functional
Triticum aestivum [21] = assay: Inhibition of Triticum aestivum (wheat) seed germination at 20 degC at 70 uM (reference value: 0%); assay type: functional
Hordeum vulgare [22] = assay: Inhibition of Hordeum vulgare (barley) seed germination at 20 degC at 10 to 50 uM (reference value: 0%); assay type: functional
Triticum aestivum [23] = assay: Inhibition of Triticum aestivum (wheat) seed germination at 20 degC at 80 uM (reference value: 0%); assay type: functional
Avena sterilis [24] = assay: Inhibition of Avena sterilis seed germination at 20 degC at 70 uM (reference value: 0%); assay type: functional
Avena fatua [25] = assay: Inhibition of Avena fatua seed germination at 20 degC at 60 uM (reference value: 0%); assay type: functional
Triticum aestivum [26] = assay: Inhibition of Triticum aestivum (wheat) seed germination at 20 degC at 200 uM (reference value: 0%); assay type: functional
Avena fatua [27] = assay: Inhibition of Avena fatua seed germination at 20 degC at 100 uM (reference value: 0%); assay type: functional
Triticum aestivum [28] = assay: Phytotoxicity against Triticum aestivum (wheat) root growth at 20 degC and 12 hr photoperiod at 1000 uM; assay type: organism-based; settings: in vivo
Triticum aestivum [29] = assay: Inhibition of Triticum aestivum (wheat) seed germination at 20 degC at 320 uM (reference value: 0%); assay type: functional
Avena sativa [30] = assay: Inhibition of Avena sativa seed germination at 20 degC at 200 uM (reference value: 0%); assay type: functional
Triticum aestivum [31] = assay: Effect on chlorophyll content in Triticum aestivum (wheat) assessed as chlorophyll dissipation rate at 20 degC and 12 hr photoperiod at 320 uM relative to control; assay type: ADME, organism-based; settings: in vivo; outline: as §1
Hordeum vulgare [32] = assay: Inhibition of Hordeum vulgare (barley) root growth at 20 degC and 12 hr photoperiod at 31 to 50 uM; assay type: functional, organism-based; outline: as §2
Triticum aestivum [33] = assay: Inhibition of Triticum aestivum (wheat) root growth at 20 degC and 12 hr photoperiod at 31 to 50 uM; assay type: functional, organism-based
Avena fatua [34] = assay: Inhibition of Avena fatua root growth at 20 degC and 12 hr photoperiod at 31 to 50 uM; assay type: functional, organism-based; outline: as §2
Avena sterilis [35] = assay: Inhibition of Avena sterilis seed germination at 20 degC at 640 uM (reference value: 0%); assay type: functional

C[C@@H]1CCC(=O)/C=C/C(=O)O[C@H](C)CCC(=O)/C=C/C(=O)O1 [(8R,16R)-(-)-pyrenophorin]
inhibition at 90 µM (Avena sterilis [1]): 89.6%
inhibition at 640 µM (Avena sativa [2]): 100%
inhibition at 90 µM (Triticum aestivum [3]): 86.2%
inhibition at 80 µM (Avena fatua [4]): 82%
inhibition at 60 µM (Triticum aestivum [5]): 12.4%
inhibition (INH) (Avena fatua [6]): 0%
Ratio (Avena sterilis [7]): 1.4
inhibition at 200 µM (Avena fatua [8]): 97.9%
inhibition (Avena sativa [9]): Active
inhibition at 100 µM (Avena sterilis [10]): 96.8%
Ratio (Avena sativa [11]): 1.4
inhibition at 320 µM (Avena fatua [12]): 100%
inhibition (INH) (Avena sterilis [13]): 0%
inhibition (Avena fatua [14]): Active
Activity (Avena fatua [15]): Active
inhibition (Triticum aestivum [16]): Active
inhibition at 100 µM (Avena sativa [17]): 93.5%
inhibition at 320 µM (Hordeum vulgare [18]): 100%
Activity (Avena fatua [19]): Non-toxic
inhibition at 100 µM (Triticum aestivum [20]): 90.8%
inhibition at 70 µM (Triticum aestivum [21]): 67.8%
inhibition (INH) (Hordeum vulgare [22]): 0%
inhibition at 80 µM (Triticum aestivum [23]): 81.4%
inhibition at 70 µM (Avena sterilis [24]): 68.5%
inhibition at 60 µM (Avena fatua [25]): 12.5%
inhibition at 200 µM (Triticum aestivum [26]): 90.6%
inhibition at 100 µM (Avena fatua [27]): 95.3%
Activity (Triticum aestivum [28]): Non-toxic
inhibition at 320 µM (Triticum aestivum [29]): 98%
inhibition at 200 µM (Avena sativa [30]): 95.6%
Ratio (Triticum aestivum [31]): 1.4
inhibition (Hordeum vulgare [32]): inactive
inhibition (Triticum aestivum [33]): inactive
inhibition (Avena fatua [34]): inactive
inhibition at 640 µM (Avena sterilis [35]): 100%
